Reference: ChEMBL document CHEMBL1126204, “Nucleic acid related compounds. 74. Synthesis and biological activity of 2'(and 3')-deoxy-2'(and 3')-methylenenucleoside analogues that function as mechanism-based inhibitors of S-adenosyl-L-homocysteine hydrolase and/or ribonucleotide reductase” (J Med Chem, 1992)

Key:
MT4 = assay: In vitro inhibition of MT-4 (Human T-lymphocyte) cell proliferation.; type: functional, cell-based
How it was run: (§1)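 Human Molt/4F, MT-4, and Raji cells (wild-type, TK⁻ or dCK⁻) in RPMI-1640 with 10% inactivated FCS, 2 mM L-glutamine and 0.075% NaHCO₃, seeded at 7.5 × 10⁵ cells/mL with compound (0.001–500 µM). Incubated 3 days at 37 °C in humidified CO₂; viable cells counted by Coulter counter. IC₅₀ = 50% reduction in viable cells; means of 2–4 independent experiments.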

[1] = Concentration required to inhibit the proliferation of human T-lymphocyte CEM cells by 50% in presence exogenous necleoside Ado (100 uM).; type: functional, cell-based; conditions: CCRF-CEM, in the assay text read “1000 uM” for “100 uM”
How it was run: (§2)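 CEM human T-lymphocytes in RPMI-1640 with 10% inactivated FCS, 2 mM L-glutamine and 0.075% NaHCO₃. Test compound (0.001–500 µM) was co-added with the stated subtoxic exogenous nucleoside(s). Incubated 3 days at 37 °C in humidified CO₂, then viable cells counted by Coulter counter. IC₅₀ is the level giving 50% fewer viable cells; means of 2–4 independent experiments.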

[2] = In vitro inhibition of FM3A (murine carcinoma) cell proliferation.; type: functional; conditions: Mus musculus
How it was run: (§3)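 Murine FM3A or L1210 cells in Eagle's MEM with 10% inactivated FCS, 2 mM L-glutamine and 0.075% NaHCO₃, seeded at 5 × 10⁵ cells/mL with compound (0.001–500 µM). After 2 days at 37 °C in humidified CO₂, viable cells were counted with a Coulter counter. IC₅₀ = 50% fewer viable cells; mean of 2–4 experiments.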

L1210 [3] = assay: Antitumor activity in mice bearing L1210 murine leukemia cell line at a dose of 12.5 mg/kg/day.; type: functional, Mus musculus
How it was run: (§4)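 DBA/2 mice (20 g) inoculated ip with 10⁶ L1210 leukemia cells; test agent given ip once daily for 5 successive days beginning 1 day after inoculation, dissolved in Eagle's MEM containing 2.5% Tween (250 μL injection). Untreated tumor-bearing controls; read-out mean survival time in days, 7–15 mice per group.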

CEM (Homo sapiens) = assay: Concentration required to inhibit the proliferation of human T-lymphocyte CEM/o cells by 50%
[4] = Concentration required to inhibit the proliferation of human T-lymphocyte CEM/AK-/dCK-(Ado and dCyd kinase deficient) cells by 50%
L1210 [5] = assay: Antitumor activity in mice bearing L1210 murine leukemia cell line at a dose of 25 mg/kg/day.; type: functional, Mus musculus; how it was run: as §4
L1210 [6] = assay: In vitro inhibition of L1210 (murine leukemia) cell proliferation.; type: functional, cell-based; conditions: Mus musculus; how it was run: as §3
L1210 [7] = assay: Concentration required to inhibit the proliferation of L1210 murine leukemia cell line by 50% in presence exogenous necleoside dCyd (100 uM).; type: functional, cell-based; conditions: Mus musculus, in the assay text read “1000 uM” for “100 uM”
How it was run: (§5)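 L1210 murine leukemia cells in Eagle's MEM with 10% inactivated fetal calf serum, 2 mM L-glutamine and 0.075% NaHCO₃. 5 × 10⁵ cells/mL were exposed to test compound (0.001–500 µM) together with the stated exogenous nucleoside at subtoxic level. Incubated 2 days at 37 °C in humidified CO₂. Viable cells were counted by Coulter counter. IC₅₀ = 50% reduction in viable cell number; mean of 2–4 independent experiments.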

[8] = Concentration required to inhibit the proliferation of human T-lymphocyte CEM cells by 50% in presence exogenous necleoside Ado+dCyd (100 uM).; type: functional, cell-based; conditions: CCRF-CEM, in the assay text read “1000 uM” for “100 uM”; how it was run: as §2
L1210 [9] = assay: Antitumor activity in mice bearing L1210 murine leukemia cell line at a dose of 100 mg/kg/day.; type: functional, Mus musculus; how it was run: as §4
[10] = In vitro inhibition of Molt/4f (Human T-lymphoblast) cell proliferation.; type: functional; how it was run: as §1
[11] = Concentration required to inhibit the proliferation of human T-lymphocyte CEM/AK-(Ado kinase deficient) cells by 50%
[12] = Concentration required to inhibit the proliferation of human T-lymphocyte CEM/dCK-(dCyd kinase deficient) cells by 50%
L1210 [13] = assay: Concentration required to inhibit the proliferation of L1210 murine leukemia cell line by 50% in presence exogenous necleosides dCyd+Ado (100 uM).; type: functional, cell-based; conditions: Mus musculus, in the assay text read “1000 uM” for “100 uM”; how it was run: as §5
L1210 [14] = assay: Concentration required to inhibit the proliferation of L1210 murine leukemia cell line by 50% in presence exogenous necleoside Guo (50 uM).; type: functional, cell-based; conditions: Mus musculus; how it was run: as §5
L1210 [15] = assay: Antitumor activity in mice bearing L1210 murine leukemia cell line at a dose of 50 mg/kg/day.; type: functional, Mus musculus; how it was run: as §4
L1210 [16] = assay: Concentration required to inhibit the proliferation of L1210 murine leukemia cell line by 50% in presence exogenous necleoside Ado (100 uM).; type: functional, cell-based; conditions: Mus musculus, in the assay text read “1000 uM” for “100 uM”; how it was run: as §5
[17] = Concentration required to inhibit the proliferation of human T-lymphocyte CEM cells by 50% in presence exogenous necleoside dCyd (100 uM).; type: functional, cell-based; conditions: CCRF-CEM, in the assay text read “1000 uM” for “100 uM”; how it was run: as §2
[18] = Concentration required to inhibit the proliferation of human T-lymphocyte CEM/dCK-(dCyd kinase deficient) cells by 50%; type: functional
How it was run: (§6)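 Wild-type CEM and kinase-deficient sublines (AK⁻, dCK⁻, AK⁻/dCK⁻) grown in RPMI-1640 with 10% inactivated FCS, 2 mM L-glutamine and 0.075% NaHCO₃. Cells were exposed to compound at 0.001–500 µM for 3 days at 37 °C in humidified CO₂. Viable cells counted by Coulter counter; IC₅₀ = 50% reduction in viable cells. Mean of 2–4 independent experiments.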

[19] = Concentration required to inhibit the proliferation of human T-lymphocyte CEM/AK-/dCK-(Ado and dCyd kinase deficient) cells by 50%; type: functional; how it was run: as §6
CCRF-CEM = assay: (§7) Concentration required to inhibit the proliferation of human T-lymphocyte CEM/o cells by 50%; type: functional, cell-based; how it was run: as §6
[20] = Concentration required to inhibit the proliferation of human T-lymphocyte CEM/AK-(Ado kinase deficient) cells by 50%; type: functional; how it was run: as §6
Raji [21] = assay: Inhibition of human tumor B-lymphoblast Raji/dCK-(dcyd kinase deficient) cell proliferation; type: functional, cell-based; how it was run: as §1
Homo sapiens [22] = species on record: Homo sapiens; assay: as §7; type: functional; how it was run: as §6
Homo sapiens [23] = species on record: Homo sapiens; assay: Concentration required to inhibit the proliferation of human T-lymphocyte CEM/dCK-(dcyd kinase deficient) cells by 50%; type: functional; how it was run: as §6
Raji [24] = assay: Inhibition of human tumor B-lymphoblast Raji/O cell proliferation; type: functional, cell-based; how it was run: as §1
Raji [25] = assay: Inhibition of human tumor B-lymphoblast Raji/TK-(thymidine kinase deficient) cell proliferation; type: functional, cell-based; how it was run: as §1

Row | IC50 (L1210 [6]) [µM] | Compound | IC50 (MT4) [µM] | IC50 [2] [µM] | IC50 [10] [µM] | also measured
1 | 454 | C=C1[C@H](n2cnc3c(N(C)C)nc(N)nc32)O[C@H](CO)[C@H]1O | > 500 | > 500 | 335 | 
2 | 446 | C=C1[C@@H](O)[C@H](n2cnc3c(OC)nc(N)nc32)O[C@@H]1CO | > 500 | 439 | > 500 | 
3 | > 500 | C=C1[C@@H](O)[C@H](n2cnc3c(SC)nc(N)nc32)O[C@@H]1CO | > 500 | > 500 | > 500 | 
4 | 228 | C=C1[C@@H](O)[C@H](n2cnc3c(N)ncnc32)O[C@@H]1CO | 43 | 466 | > 500 | 
5 | 60 | C=C1[C@H](n2cnc3c(O)ncnc32)O[C@H](CO)[C@H]1O | > 200 | 113 | > 200 | 
6 | 10 | C=C1[C@H](n2cnc3c(Cl)nc(N)nc32)O[C@H](CO)[C@H]1O | 176 | 50 | 22 | 
7 | 441 | C=C1[C@@H](O)[C@H](n2cnc3c(Cl)nc(N)nc32)O[C@@H]1CO | > 500 | 469 | > 500 | 
8 | 378 | C=C1[C@@H](O)[C@H](n2ccc(N)nc2=O)O[C@@H]1CO | 121 | > 500 | 172 | IC50 (Raji [21]): > 500 µM; IC50 (Homo sapiens [22]): 63 µM; IC50 (Homo sapiens [23]): > 500 µM; IC50 (Raji [24]): 33 µM; IC50 (Raji [25]): 52 µM
9 | 10 | C=C1[C@H](n2cnc3c(OC)nc(N)nc32)O[C@H](CO)[C@H]1O | 180 | 41 | 23 | 

Row | Compound | IC50 (L1210 [6]) [µM] | IC50 (MT4) [µM] | IC50 [2] [µM] | IC50 [10] [µM] | also measured
10 | C=C1[C@H](n2cnc3c(N)nc(N)nc32)O[C@H](CO)[C@H]1O | 8.2 | > 500 | 67 | 22 | IC50 [1]: 21 µM; Mean survival time (L1210 [3]): 9.1 days; IC50 (CEM (Homo sapiens)): 7.7 µM; IC50 [4]: 194 µM; Mean survival time (L1210 [5]): 8.7 days; IC50 (L1210 [7]): 16 µM; IC50 [8]: 95 µM; Mean survival time (L1210 [9]): 2 days; IC50 [11]: 38 µM; IC50 [12]: 196 µM; IC50 (L1210 [13]): 41 µM; IC50 (L1210 [14]): 44 µM; Mean survival time (L1210 [15]): 3 days; IC50 (L1210 [16]): 48 µM; IC50 [17]: 133 µM
11 | C=C1[C@H](n2cnc3c(O)nc(N)nc32)O[C@H](CO)[C@H]1O | 8.5 | 150 | 102 | 22 | IC50 [18]: 221 µM; IC50 [1]: 25 µM; Mean survival time (L1210 [3]): 7.5 days; Mean survival time (L1210 [5]): 7.5 days; IC50 [19]: 201 µM; IC50 (L1210 [7]): 17 µM; IC50 [8]: 136 µM; Mean survival time (L1210 [9]): 2 days; IC50 (L1210 [13]): 75 µM; IC50 (L1210 [14]): 51 µM; Mean survival time (L1210 [15]): 5.3 days; IC50 (L1210 [16]): 55 µM; IC50 [17]: 136 µM; IC50 (CCRF-CEM): 9.4 µM; IC50 [20]: 36 µM
